# ChEMBL document CHEMBL1151705, “Novel azalides derived from 16-membered macrolides. Part II: Isolation of the linear 9-formylcarboxylic acid and its sequential macrocyclization with an amino alcohol or an azidoamine” (2008)
# Legend:
# Streptococcus pneumoniae [1] = assay: Antimicrobial activity against Streptococcus pneumoniae 6 constitutively expressing ermB after 20 hrs by agar dilution method; assay type: functional; settings: Streptococcus pneumoniae, 20 h; read-out: MIC
# In short: (§1)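 Streptococci, H. influenzae and M. catarrhalis were precultured on blood agar plates. Suspensions of about 10⁶ CFU/ml were inoculated onto sensitivity disk agar supplemented with 5% horse blood and incubated at 37 °C for 20 h. MIC was read as the lowest drug concentration with no visible growth.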
# Streptococcus pneumoniae [2] = assay: Antimicrobial activity against Streptococcus pneumoniae 8 expressing inducible ermB after 20 hrs by agar dilution method; assay type: functional; settings: Streptococcus pneumoniae, 20 h; read-out: MIC; in short: as §1
# Haemophilus influenzae [3] = assay: Antimicrobial activity against drug-susceptible Haemophilus influenzae 4 after 20 hrs by agar dilution method; assay type: functional; settings: Haemophilus influenzae, 20 h; read-out: MIC; in short: as §1
# Staphylococcus aureus [4] = assay: Antimicrobial activity against drug-susceptible Staphylococcus aureus 3 after 20 hrs by agar dilution method; assay type: functional
# In short: (§2)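 Agar dilution MIC. S. aureus seed culture was grown in sensitivity test broth. Cell suspension (about 10⁶ CFU/ml) was inoculated onto sensitivity disk agar with 5% horse blood and incubated at 37 °C for 20 h. MIC was the lowest drug concentration that prevented visible growth.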
# Streptococcus pneumoniae [5] = assay: Antimicrobial activity against Streptococcus pneumoniae 10 expressing mefA after 20 hrs by agar dilution method; assay type: functional; settings: Streptococcus pneumoniae, 20 h; read-out: MIC; in short: as §1
# Staphylococcus aureus [6] = assay: Antimicrobial activity against Staphylococcus aureus 5 expressing inducible ermB after 20 hrs by agar dilution method; assay type: functional; in short: as §2
# Moraxella catarrhalis [7] = assay: Antimicrobial activity against drug-susceptible Moraxella catarrhalis 2 after 20 hrs by agar dilution method; assay type: functional; in short: as §1
# Moraxella catarrhalis [8] = assay: Antimicrobial activity against drug-susceptible Moraxella catarrhalis 1 after 20 hrs by agar dilution method; assay type: functional; in short: as §1
# Streptococcus pneumoniae [9] = assay: Antimicrobial activity against Streptococcus pneumoniae 4 constitutively expressing ermB after 20 hrs by agar dilution method; assay type: functional; settings: Streptococcus pneumoniae, 20 h; read-out: MIC; in short: as §1
# Staphylococcus aureus [10] = assay: Antimicrobial activity against Staphylococcus aureus 6 expressing inducible ermC after 20 hrs by agar dilution method
# Streptococcus pneumoniae [11] = assay: Antimicrobial activity against drug-susceptible Streptococcus pneumoniae 2 after 20 hrs by agar dilution method; assay type: functional; settings: Streptococcus pneumoniae, 20 h; read-out: MIC; in short: as §1
# Streptococcus pyogenes [12] = assay: Antimicrobial activity against Streptococcus pyogenes 3 expressing mefA after 20 hrs by agar dilution method; assay type: functional; settings: Streptococcus pyogenes, 20 h; read-out: MIC; in short: as §1
# Haemophilus influenzae [13] = assay: Antimicrobial activity against drug-susceptible Haemophilus influenzae 1 after 20 hrs by agar dilution method; assay type: functional; settings: Haemophilus influenzae, 20 h; read-out: MIC; in short: as §1
# Streptococcus pneumoniae [14] = assay: Antimicrobial activity against drug-susceptible Streptococcus pneumoniae 3 after 20 hrs by agar dilution method; assay type: functional; settings: Streptococcus pneumoniae, 20 h; read-out: MIC; in short: as §1
# Haemophilus influenzae [15] = assay: Antimicrobial activity against drug-susceptible Haemophilus influenzae 3 after 20 hrs by agar dilution method; assay type: functional; settings: Haemophilus influenzae, 20 h; read-out: MIC; in short: as §1
# Streptococcus pneumoniae [16] = assay: Antimicrobial activity against Streptococcus pneumoniae 7 expressing inducible ermB after 20 hrs by agar dilution method; assay type: functional; settings: Streptococcus pneumoniae, 20 h; read-out: MIC; in short: as §1
# Streptococcus pneumoniae [17] = assay: Antimicrobial activity against drug-susceptible Streptococcus pneumoniae DP1 Type1 after 20 hrs by agar dilution method; assay type: functional; in short: as §1
# Staphylococcus aureus [18] = assay: Antimicrobial activity against drug-susceptible Staphylococcus aureus 209P JC-1 after 20 hrs by agar dilution method; assay type: functional; in short: as §2
# Streptococcus pneumoniae [19] = assay: Antimicrobial activity against Streptococcus pneumoniae 9 expressing mefA after 20 hrs by agar dilution method; assay type: functional; settings: Streptococcus pneumoniae, 20 h; read-out: MIC; in short: as §1
# Streptococcus pyogenes [20] = assay: Antimicrobial activity against drug-susceptible Streptococcus pyogenes 1 after 20 hrs by agar dilution method; assay type: functional; settings: Streptococcus pyogenes, 20 h; read-out: MIC; in short: as §1
# Staphylococcus aureus [21] = assay: Antimicrobial activity against Staphylococcus aureus 4 constitutively expressing ermA after 20 hrs by agar dilution method; assay type: functional; in short: as §2
# Staphylococcus aureus [22] = assay: Antimicrobial activity against drug-susceptible Staphylococcus aureus 2 after 20 hrs by agar dilution method; assay type: functional; in short: as §2
# Haemophilus influenzae [23] = assay: Antimicrobial activity against drug-susceptible Haemophilus influenzae 2 after 20 hrs by agar dilution method; assay type: functional; settings: Haemophilus influenzae, 20 h; read-out: MIC; in short: as §1
# Streptococcus pyogenes [24] = assay: Antimicrobial activity against Streptococcus pyogenes 2 constitutively expressing ermB after 20 hrs by agar dilution method; assay type: functional; in short: as §1
# Streptococcus pneumoniae [25] = assay: Antimicrobial activity against Streptococcus pneumoniae 5 constitutively expressing ermB/mefA after 20 hrs by agar dilution method; assay type: functional; settings: Streptococcus pneumoniae, 20 h; read-out: MIC; in short: as §1
Structure (SMILES),MIC (Streptococcus pneumoniae [1]),MIC (Streptococcus pneumoniae [2]),MIC (Haemophilus influenzae [3]),MIC (Staphylococcus aureus [4]),MIC (Streptococcus pneumoniae [5]),MIC (Staphylococcus aureus [6]),MIC (Moraxella catarrhalis [7]),MIC (Moraxella catarrhalis [8]),MIC (Streptococcus pneumoniae [9]),MIC (Staphylococcus aureus [10]),MIC (Streptococcus pneumoniae [11]),MIC (Streptococcus pyogenes [12]),MIC (Haemophilus influenzae [13]),MIC (Streptococcus pneumoniae [14]),MIC (Haemophilus influenzae [15]),MIC (Streptococcus pneumoniae [16]),MIC (Staphylococcus aureus [18]),MIC (Streptococcus pneumoniae [19]),MIC (Streptococcus pyogenes [20]),MIC (Staphylococcus aureus [21]),further results
"CCOC(=O)[C@H]1[C@H](C)O[C@@H](O[C@H]2[C@H](N(C)C)[C@@H](O)[C@H](O[C@H]3[C@@H](CC=O)C[C@@H](C)[C@@H](O)CN(C)CCC(C/C=C/c4ccnc5ccccc45)NC(=O)C[C@@H](OC(=O)CC)[C@@H]3OC)O[C@@H]2C)C[C@@]1(C)O (single isomer, unassigned)",> 128 µg/mL,> 128 µg/mL,32 µg/mL,0.5 µg/mL,0.25 µg/mL,0.5 µg/mL,1 µg/mL,2 µg/mL,> 128 µg/mL,1 µg/mL,0.13 µg/mL,2 µg/mL,64 µg/mL,0.25 µg/mL,16 µg/mL,> 128 µg/mL,1 µg/mL,0.25 µg/mL,0.5 µg/mL,> 128 µg/mL,"MIC (Streptococcus pneumoniae [17]; Streptococcus pneumoniae, 20 h, read-out: MIC): 0.13 µg/mL; MIC (Staphylococcus aureus [22]): 2 µg/mL; MIC (Haemophilus influenzae [23]): 2 µg/mL; MIC (Streptococcus pyogenes [24]): > 128 µg/mL; MIC (Streptococcus pneumoniae [25]): > 128 µg/mL"
CCOC(=O)[C@H]1[C@H](C)O[C@@H](O[C@H]2[C@H](N(C)C)[C@@H](O)[C@H](O[C@H]3[C@@H](CC=O)C[C@@H](C)[C@@H](O)CN(C)CCC(CCCc4ccnc5ccccc45)NC(=O)C[C@@H](OC(=O)CC)[C@@H]3OC)O[C@@H]2C)C[C@@]1(C)O (stereo in doubt; form 1),> 128 µg/mL,32 µg/mL,8 µg/mL,0.5 µg/mL,0.13 µg/mL,1 µg/mL,2 µg/mL,2 µg/mL,> 128 µg/mL,1 µg/mL,0.13 µg/mL,2 µg/mL,32 µg/mL,0.13 µg/mL,8 µg/mL,32 µg/mL,1 µg/mL,0.13 µg/mL,0.25 µg/mL,> 128 µg/mL,MIC (Streptococcus pneumoniae [17]): 0.06 µg/mL; MIC (Staphylococcus aureus [22]): 1 µg/mL; MIC (Haemophilus influenzae [23]): 2 µg/mL; MIC (Streptococcus pyogenes [24]): > 128 µg/mL; MIC (Streptococcus pneumoniae [25]): > 128 µg/mL
